# pEC50: −log10 of the molar value.
# How the values were obtained:
# [1] = tested on: Human immunodeficiency virus 1; assay: Effective concentration of compound to inhibit human immunodeficiency virus HIV-1 wild type strain IIIB multiplication in CEM wild type cells; assay type: functional, organism-based; conditions: Human immunodeficiency virus 1, CCRF-CEM
# Procedure, shortened: (§1)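 HIV-1 strains HTLV-IIIB (wild type) and N119 (RT Y181C) were grown in H9 cells in RPMI 1640 with 10% heat-inactivated FCS. CEM wt or CEM TK- cells were infected at 0.005 MOI with compound dilutions for 6 days, alongside infected and uninfected controls. HIV expression was read by HIV-1 antigen ELISA. IC50 was interpolated from % inhibition versus concentration plots.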
# [2] = tested on: Human immunodeficiency virus 1; assay: Effective concentration of compound to inhibit human immunodeficiency virus HIV-1 wild type strain IIIB multiplication in MT-4 infected cells; assay type: functional, organism-based
# Procedure, shortened: (§2)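 MT-4 cells were infected at 0.005 MOI and cultured 6 days in growth medium (RPMI 1640, 10% heat-inactivated FCS, antibiotics) with the compound dilutions. Infected and uninfected cultures without compound ran in parallel. HIV expression was quantified indirectly by MTT assay. EC50 was interpolated from plots of percent inhibition versus concentration.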
# MT4 = assay: Cytotoxic concentration required to reduce the viability of normal uninfected MT-4 cells; assay type: functional; conditions: Homo sapiens
# Procedure, shortened: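 Uninfected MT-4 cultures were grown with the same compound dilutions as the antiviral assay, run in parallel. A 30% inhibition of cell growth relative to control cultures counted as significant. CC50 was interpolated from plots of percent inhibition versus compound concentration.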
# [3] = tested on: Human immunodeficiency virus 2; assay: Effective concentration of compound to inhibit human immunodeficiency virus HIV-2 multiplication in CEM wild type cells; assay type: functional, organism-based; conditions: Human immunodeficiency virus 2, CCRF-CEM
# Procedure, shortened: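 CEM wild-type cells were infected at 0.005 MOI and held 6 days in growth medium containing the compound dilutions, alongside untreated infected and uninfected controls. HIV-1 or HIV-2 antigen was detected by ELISA. EC50 was interpolated from plots of percent inhibition versus concentration.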
# [4] = tested on: Human immunodeficiency virus 1; assay: Effective concentration of compound to inhibit human immunodeficiency virus HIV-1 strain N119 multiplication in CEM wild type cells; assay type: functional, organism-based; conditions: Human immunodeficiency virus 1, CCRF-CEM; procedure, shortened: as §1
# [5] = tested on: Human immunodeficiency virus 1; assay: Effective concentration of compound to inhibit human immunodeficiency virus HIV-1 strain N119 multiplication in MT-4 infected cells; assay type: functional, organism-based; procedure, shortened: as §2
# [6] = tested on: Human immunodeficiency virus 2; assay: Effective dose was measured against human immunodeficiency virus type 2 in thymidine-kinase-deficient CEM Cells; experiment 1; assay type: functional; conditions: Human immunodeficiency virus 2, CCRF-CEM; read-out: ED50 (the source's name)
# Procedure, shortened: (§3)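 HIV-2 strain SBL 6669 in CEM TK- cells, infected at 0.005 MOI and kept with compound dilutions for 6 days, with infected and uninfected controls. Readout was HIV-2 antigen ELISA. The 50% effective value was interpolated from % inhibition versus concentration plots. Each line is one of three independent tests.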
# [7] = tested on: Human immunodeficiency virus 2; assay: Effective dose was measured against human immunodeficiency virus type 2 in thymidine-kinase-deficient CEM Cells; experiment 2; assay type: functional; conditions: Human immunodeficiency virus 2, CCRF-CEM; read-out: ED50 (the source's name); procedure, shortened: as §3
# [8] = tested on: Human immunodeficiency virus 2; assay: Effective dose was measured against human immunodeficiency virus type 2 in thymidine-kinase-deficient CEM Cells; experiment 3; assay type: functional; conditions: Human immunodeficiency virus 2, CCRF-CEM; read-out: ED50 (the source's name); procedure, shortened: as §3
# [9] = tested on: Human immunodeficiency virus 2; assay: Effective concentration of compound to inhibit human immunodeficiency virus HIV-2 multiplication in thymidine-kinase-deficient CEM cells; assay type: functional, organism-based; conditions: Human immunodeficiency virus 2, CCRF-CEM
# Procedure, shortened: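 Thymidine-kinase-deficient CEM cells were infected with HIV-2 at 0.005 MOI and incubated 6 days with compound dilutions, alongside infected and uninfected controls without compound. Virus expression was quantified by HIV-2 antigen ELISA. ED50 was interpolated from percent inhibition versus concentration plots; three independent tests.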
# [10] = tested on: Human immunodeficiency virus 1; assay: Effective concentration of compound to inhibit human immunodeficiency virus HIV-1 strain N119 multiplication in thymidine-kinase-deficient CEM cells; assay type: functional, organism-based; conditions: Human immunodeficiency virus 1, CCRF-CEM; procedure, shortened: as §1
# CCRF-CEM = assay: Cytotoxic concentration was measured in CEM wild-type/thymidine-kinase-deficient CEM Cells; assay type: functional; conditions: Homo sapiens
# Procedure, shortened: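 Uninfected CEM wild-type and CEM TK- cultures were exposed to the compound dilutions in parallel with the antiviral tests. Cell growth inhibition of 30% versus control cultures was considered significant. CC50 was interpolated from plots of percent inhibition against concentration.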
# [11] = tested on: Human immunodeficiency virus 1; assay: Effective concentration of compound to inhibit human immunodeficiency virus HIV-1 wild type strain IIIB multiplication in thymidine-kinase-deficient CEM cells; assay type: functional, organism-based; conditions: Human immunodeficiency virus 1, CCRF-CEM; procedure, shortened: as §1
# [12] = tested on: Human immunodeficiency virus 2; assay: Effective concentration of compound to inhibit human immunodeficiency virus HIV-2 multiplication in MT-4 infected cells; assay type: functional, organism-based; procedure, shortened: as §2
pEC50 [2],SMILES,pEC50 [1],CC50 (MT4) [nM],pEC50 [3],pEC50 [4],pEC50 [5],pEC50 [6],pEC50 [7],pEC50 [8],pEC50 [9],pEC50 [10],CC50 (CCRF-CEM) [nM],pEC50 [11],pEC50 [12]
7.52,CCc1c(Cc2cc(C)cc(C)c2)n(COCc2ccc(OCc3ccccc3)cc2)c(=O)[nH]c1=O,–,12000,–,–,6.52,–,–,–,–,–,–,–,–
–,CCOCn1c(Cc2ccccc2)c(C(C)C)c(=O)[nH]c1=O [EMIVIRINE],7.52,> 100000,< 5.00,< 4.00,4.10,–,–,–,< 5.00,< 5.00,> 100000,< 5.00,< 5.00
8.30,CCc1c(Cc2cc(C)cc(C)c2)n(COC/C=C/c2ccc(OC(=O)c3ccccc3)cc2)c(=O)[nH]c1=O,–,35000,–,–,6.00,–,–,–,–,–,–,–,–
7.70,CCc1c(Cc2cc(C)cc(C)c2)n(COC/C=C/c2ccc(O)cc2)c(=O)[nH]c1=O,8.70,35000,< 5.00,6.40,5.62,–,–,–,< 5.00,6.70,32000,8.22,< 5.00
6.30,Cc1cn([C@H]2C=C[C@@H](CO)O2)c(=O)[nH]c1=O [STAVUDINE],6.52,> 100000,7.00,6.10,5.74,–,–,–,< 5.00,< 5.00,> 100000,< 5.00,6.30

SMILES,pEC50 [2],pEC50 [1],CC50 (MT4) [nM],pEC50 [3],pEC50 [4],pEC50 [5],pEC50 [6],pEC50 [7],pEC50 [8],pEC50 [9],pEC50 [10],CC50 (CCRF-CEM) [nM],pEC50 [11],pEC50 [12]
CCOCn1c(Cc2ccccc2)c(C(C)C)c(=O)n(C(=O)c2ccc(OP(=O)(OCCSC(=O)C(C)(C)C)OCC3C=CC(n4cc(C)c(=O)[nH]c4=O)O3)cc2)c1=O (centres undefined),7.52,7.52,35000,7.70,7.52,5.57,5.52,5.52,5.40,5.52,6.52,32000,8.22,–
CCc1c(Cc2cc(C)cc(C)c2)n(COCc2ccc(O[P@](=O)(OCCSC(=O)C(C)(C)C)OC[C@@H]3C=C[C@H](n4cc(C)c(=O)[nH]c4=O)O3)cc2)c(=O)[nH]c1=O,8.52,–,35000,7.00,–,6.40,5.52,5.70,5.70,5.70,–,32000,–,5.40
CCc1c(Cc2cc(C)cc(C)c2)n(COC/C=C/c2ccc(O[P@](=O)(OCCSC(=O)C(C)(C)C)OC[C@@H]3C=C[C@H](n4cc(C)c(=O)[nH]c4=O)O3)cc2)c(=O)[nH]c1=O,7.40,8.00,35000,7.00,6.52,5.48,5.52,5.40,5.30,5.40,6.70,32000,8.30,–
